# The list is not random: actives were taken first. Their share in the collection is about 2%.
# PABP FP inh = blocks human PABP binding to poly(A) RNA | inhibition, % at 35 µM | AID 2014 | fluorescence polarization | P11940 | actives 1% (n = 290,000);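 also: calls also rest on retests at 20 µM and on dose response follow-up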
# core dimer inh = blocks dimerization of HCV core protein. TR-FRET GST/Flag-core106 dimerization, 1536-well. inhibition, % at 5 µM. actives 0.33% (n = 300,000). AID 1899;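 active = inhibition above the mean of all tested compounds plus 3 SD, set per screening campaign, cut at about 45% in these data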
#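 test system = GST/Flag-tagged HCV core106 proteins | probe or stimulus = Eu donor and XL665 acceptor anti-tag antibodies | times = compound-protein-antibody incubation 4 h at 22.5 °C | signal = TR-FRET, excitation 340 nm, emission 617 and 671 nm | measure = percent inhibition of core106 dimerization signal | controls = wells lacking GST-core106 and wells with excess unlabelled core106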
# NS3 helicase inh = inhibitors of Hepatitis C virus NS3 helicase | NS3 helicase DNA unwinding, Cy5 molecular beacon fluorescence | inhibition, % at 10.9 µM | actives 0.56% (n = 290,000);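 active = inhibition above the mean of all tested compounds plus 3 SD, set per campaign, cut at about 35% in these data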;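 also: 0% = DMSO wells and 100% = thioflavine S control wells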
#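 System: NS3 helicase fragment of HCV / Schedule: 1 h at 25 °C / Control set: DMSO alone as 0% and 110 µM thioflavine S as 100% / Reagent: Cy5/quencher beacon DNA duplex and ATP to start / Technique: Cy5 fluorescence / Replication: singlicate / Evaluation: % inhibition of end-to-start signal ratio versus controls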
# DNA FID counter = counter-screen for HCV NS3 helicase inhibitors: DNA intercalator displacement. AID 1845. DNA fluorescent intercalator displacement, fluorescence. inhibition, % at 7.9 µM. actives 0.17% (n = 290,000); in the data active = inhibition above about 37%;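 also: 0% = vehicle and 100% = reference compound; higher means more ethidium bromide displaced from hairpin DNA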
# PABP1 MLLE inh = inhibitors of microRNA-mediated deadenylation, human PABP1 MLLE binding | P11940 | GST-MLLE / FITC-PAM2 fluorescence polarization | inhibition, % at 20 µM | actives 0.36% (n = 360,000) | AID 588489; in the data active = inhibition above about 35%, passing the limit was not always enough;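 also: plate controls were DMSO wells with GST-MLLE for no effect and wells lacking GST-MLLE protein for full effect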
# eIF4H FP inh = inhibitors of RNA binding by human eIF4H; inhibition, % at 35 µM; Q15056; eIF4H fluorescence polarization binding assay; actives 0.94% (n = 290,000);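 also: calls also rest on retests at 20 µM and on dose response follow-up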
# Starred values were filed as active, the others as inactive; ? = inconclusive; · = no result given; + = active, no number. Unless noted, no rule for the calls is given here.
SMILES,PABP FP inh,core dimer inh,NS3 helicase inh,DNA FID counter,PABP1 MLLE inh,eIF4H FP inh
CC1CN(C(=O)COC(=O)CSc2ccc([N+](=O)[O-])cc2)CC(C)O1 (stereo unspecified),·,·,·,·,38.9,·
Cc1cc(C)c2cc3c(ccn3C3OC[C@H](O)[C@H](O)[C@H]3O)cc2n1 (stereo partly specified),53.1*,-5.3,0.4,12.2,49.1*,32.9*
CCCCn1c(O)c2n(c1=O)Cc1ccccc1N=C2c1ccccc1,·,·,·,·,6.2,·
COCCCn1c(=S)[nH]c2sc3c(c2c1=O)CCCC3,5.2,-9.5,10.7,-26.3,2.4,5.3
Cc1nc(CN(C)c2ncnc3ccc(-c4ccc5c(c4)OCO5)cc23)cs1,·,·,·,·,-16.2,·
O=C(C[C@H]1C[C@@H]2c3cc(NC(=O)c4cccnc4)ccc3O[C@@H]2[C@H](CO)O1)NCc1ccncc1,·,·,·,·,14.1,·
C#CCOCCOCCOCCNc1nc(N2CCN(C(=O)[C@H]([C@@H](C)CC)n3cc([C@@H](N)CO)nn3)CC2)nc(N2CCN(C(=O)[C@H](Cc3cc4ccccc4[nH]3)n3cc([C@@H](N)C(C)CC)nn3)CC2)n1 (stereo partly specified),30.8,-33.5,-51.0,40.9*,·,17.6
CC1=NN(c2ccc(N)cc2)C(=O)C1,55.8*,3.4,-3.0,-11.6,22.4,7.0
CCc1ccccc1NCC(=O)Nc1ccccc1C(=O)OC,119.0,-4.7,21.4,-15.2,1.8,+
O=C(Nc1cccc([N+](=O)[O-])c1)c1cc2ccccc2cc1O,15.9*,-2.7,10.2,12.1,-1.3,61.3*
COCCNC(=O)C1Cc2c(-c3cccc(NC(C)=O)c3)ccnc2O1 (stereo unspecified),·,·,·,·,-0.1,·
Cc1ccc(S(=O)(=O)N(C)C)cc1-n1c(SCC(=O)N(C)C)nc2ccccc2c1=O,4.2*,-0.8,6.3,-29.6,-13.2,52.1*
Cc1ccc(N2C(=O)N(CC(=O)Nc3ccc(C)cc3Cl)C(=O)C2C)cc1 (stereo unspecified),·,-0.8,·,·,-6.8,·
O=C(/C=C/c1ccco1)N/C(=C\c1ccco1)C(=O)NCCc1nc2ccccc2[nH]1,44.1*,0.1,6.2,-12.5,-2.9,77.0*
Cn1c(CC(O)c2nc3ccccc3n2C)nc2ccccc21 (stereo unspecified),·,·,·,·,5.5,·
CCOc1ccc(C(=O)NC(=S)Nc2ccc(N3CCC(C)CC3)cc2)cc1[N+](=O)[O-],-3.8,·,2.3,-0.5,15.7,-9.7
COc1ccc(Cl)cc1Cn1c(C)c(C(=O)NCc2cccc([N+](=O)[O-])c2)sc1=O,·,·,·,·,-6.6,·
O=C(O)c1cccc(-n2cccc2/C=C2/SC(=O)N(CC(=O)N3CCCC3)C2=O)c1,74.1*,-4.1,14.2,-17.8,2.3,90.4*
Cc1csc(NC(=O)c2cc(-c3ccco3)nc3ccccc23)n1,1.9*,33.9,26.2,-16.6,-16.1,87.9*
Cc1ccc(-c2ccc(/C=N/NC(=S)Nc3ccccc3)o2)cc1[N+](=O)[O-],-2.7,9.3,0.2,6.1,38.5*,4.9
CC1(C(=O)Nc2ccc(Cl)c(Cl)c2)CCN1C(=O)Cc1ccc(-c2ccccc2)cc1 (stereo unspecified),·,·,·,·,-11.2,·
O=C(Cc1nnc(NC(=O)c2ccccc2)s1)N/N=C\c1ccc(O)c(O)c1,27.9,-4.2,11.6,-8.0,-10.4,58.8*
Cn1c(=O)oc2cc(S(=O)(=O)N3CCC4(CC3)OCCO4)ccc21,101.4*,-1.8,-2.1,2.0,-8.2,95.1*
O=S1(=O)C=C[C@@H](CO)N1Cc1ccc(Br)cc1,·,·,·,·,-4.2,·
Cc1[nH]c2ccccc2c1SCC(=O)O,-10.3,-5.6,1.8,3.5,8.3,-7.2
SMILES,PABP FP inh,core dimer inh,NS3 helicase inh,DNA FID counter,PABP1 MLLE inh,eIF4H FP inh
CCOC(=O)N1CCN(C(=O)C(CC(C)C)NS(=O)(=O)c2ccc(C)cc2)CC1 (stereo unspecified),·,·,·,·,4.5,·
Cc1cccc(C(O)c2ncc(-c3ccc(C(F)(F)F)cc3)[nH]2)c1C (stereo unspecified),·,·,·,·,6.3,·
Cc1ccc(NC(=O)c2cc(-c3ccc(C)o3)nc3ccccc23)cc1,10.5,44.4,0.9,-12.7,9.5,22.5
CCc1ccc(C2C(C#N)=C(N)SC(N)=C2C#N)s1,?,52.7*,21.9,2.4,-59.0,?
O=C(NNC(=O)c1ccc(Cl)nc1)c1ccncc1,·,·,·,·,4.8,·
CCN(CC)c1ccc(-c2n[nH]c(=S)n2-c2ccccc2)cc1,75.1,7.0,11.9,-25.8,4.7,3.4*
CCN(CC)C(=O)c1cccc(-c2csc(C(C)(O)c3ccc(F)c(F)c3)n2)c1 (stereo unspecified),·,·,·,·,-5.2,·
COC(=O)/C=C(\C)N=Nc1c(O)[nH]c2ccccc12,58.3*,-45.8,18.7,-14.5,2.6,8.6*
CCC12OC(=N)C(C#N)(C1C)C(C#N)(C#N)C(c1ccccc1)O2 (stereo unspecified),85.1*,-1.6,0.6,1.5,20.3,?
COc1cnc(SCC(=O)O)[nH]c1=O,82.2*,-1.5,-3.6,-1.7,21.9,7.1
Cc1occc1-c1nnc(SCC(=O)c2cc3ccccc3oc2=O)o1,34.4,19.5,27.9,-16.8,14.9,60.3*
O=C(NNC(=S)NC(=O)c1ccccc1)c1ccc([N+](=O)[O-])cc1,-2.8,-9.2,13.1,-8.8,29.8,-0.4
COc1ccc(NC(=O)Cc2cccs2)c(OC)c1,3.7,4.1,-1.1,0.2,-9.7,2.2
Cc1cccc(NC(=O)C(=O)NCC2CCCN2S(=O)(=O)c2ccccc2)c1 (stereo unspecified),·,-0.6,·,·,2.5,·
COC(=O)c1cc([N+](=O)[O-])c(-n2cncn2)c([N+](=O)[O-])c1,61.9*,·,12.0,9.4,1.5,70.9
Cc1ccc(NC(=Nc2ccc(Br)cc2)N2CCOCC2)cc1C,-7.7,5.5,-17.8,7.4,4.6,-8.3
COc1cccc2sc3ccc(NCCC4CCCN4C)cc3c(=O)c12 (stereo unspecified),59.5*,-18.4,-26.3,-4.5,-17.5,78.8*
CCN(CC)CCCNc1nc2cc(OC)c(OC)cc2c2nc(-c3ccccc3)nn12,-7.1,-3.7,-13.3,50.5*,16.2,-7.1
NC(=O)COC(=O)CCCSc1nc2ccccc2s1,-18.0,-3.2,1.8,-2.6,-15.2,-4.5
Cc1ccc(/C=c2\sc3nc(-c4cccs4)nn3c2=O)o1,6.8*,5.2,34.2,-13.8,-11.8,79.0*
Cc1ccc(OCc2cc(C(=O)N(C)Cc3cnc4ccccn34)no2)cc1C,9.6,3.9,-22.5,-6.9,1.4,-10.5
CNc1nc(-c2ccccc2)[n+](-c2ccc(C)cc2)s1,-20.1,1.5,-2.7,3.8,-48.0,-18.0
O=C(N/N=C/C=C\c1ccco1)c1ccccn1,43.7*,0.6,31.0,-17.2,4.5,74.6*
O=C(N/N=C/c1ccc2ccccc2c1)c1ccc(COc2ccc3c(c2)CCC3)o1,-25.8,50.0*,-0.5,-4.5,0.6,-18.0
COCCNc1nc(Oc2ccc(C(N)=O)cc2)c2sccc2n1,·,·,·,·,10.2,·

# Source: PubChem (several laboratories)
